# pIC50: −log10 of the molar value. Calls of active or inactive are those of the source.
# Columns and labels:
# Paracentrotus lividus [1] = experiment: Antimitotic activity in sea urchin free-swimming blastulae assessed as microtubule destabilization by measuring embryo spinning exposed 8 to 10 hrs after fertilization measured after 15 mins to 20 hrs; type: functional, Blastula
# How it was run: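 Free-swimming P. lividus blastulae just after hatching (8–10 h post-fertilization) from same culture, exposed in seawater to 2-fold decreasing concentrations (DMSO stock diluted in EtOH). Settling to well bottom with rapid spinning around animal-vegetal axis scored by light microscopy over 15 min–20 h. Effective threshold concentration; duplicate measurements.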
# Paracentrotus lividus [2] = experiment: Antimitotic activity in sea urchin embryo assessed as cleavage alteration exposed 8 to 15 mins after fertilization 45 to 55 mins before first mitotic cycle completion measured at 2.5 to 5.5 hrs post dose; type: functional
# How it was run: (§1)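 Paracentrotus lividus eggs, fertilized in filtered seawater, cultured as monolayer (up to 2000 embryos/mL) at room temperature. Exposed 8–15 min post-fertilization to 2-fold decreasing concentrations (DMSO stock diluted in EtOH; final DMSO ≤0.05%, EtOH ≤1%). Cleavage alteration scored at 8-cell, arrest at early blastula stage (2.5–5.5 h). Effective threshold concentration reported; duplicate measurements.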
# Paracentrotus lividus [3] = experiment: Antimitotic activity in sea urchin embryo assessed as cleavage arrest exposed 8 to 15 mins after fertilization 45 to 55 mins before first mitotic cycle completion measured at 2.5 to 5.5 hrs post dose; type: functional; how it was run: as §1
# [4] = Antiproliferative activity against human NCI60 cells at 10 uM after 48 hrs by SRB assay relative to control; type: functional; details: NCI60, 48 h, read-out: GI
# [5] = Antiproliferative activity against human OVCAR8 cells measured after 3 to 4 days by Celltiter-Glo luminescent cell viability assay; type: functional; details: OVCAR-8
# [6] = Antiproliferative activity against human Caov3 cells measured after 96 hrs by Celltiter-Glo assay; type: functional, cell-based; details: Caov-3, 96 h
# How it was run: (§2)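 Cells plated 24 h, then treated 96 h with 0.1% DMSO or concentrations […]; growth by CellTiter-Glo luminescence, normalized to DMSO control; IC50 from dose–response curves by logistic nonlinear regression; mean of three independent experiments.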
# [7] = Antiproliferative activity against human MDA-MB-468 cells measured after 48 hrs by SRB assay; type: functional, cell-based; details: MDA-MB-468, 48 h
# [8] = Antiproliferative activity against human MDA-MB-DYT2 cells measured after 96 hrs by Celltiter-Glo assay; type: functional, cell-based; how it was run: as §2
# [9] = Antiproliferative activity against human NCI-H1975 cells measured after 96 hrs by Celltiter-Glo assay; type: functional, cell-based; details: NCI-H1975, 96 h; how it was run: as §2
# [10] = Antiproliferative activity against human NCI60 cells measured after 48 hrs by SRB assay; type: functional; details: NCI60, 48 h
# [11] = Antiproliferative activity against human MDA-MB-231 cells measured after 96 hrs by Celltiter-Glo assay; type: functional, cell-based; details: MDA-MB-231, 96 h; how it was run: as §2
# [12] = Antiproliferative activity against human MDA-MB-435 cells measured after 48 hrs by SRB assay; type: functional, cell-based; details: MDA-MB-435, 48 h
# [13] = Antiproliferative activity against human MDA-MB-435 cells measured after 96 hrs by Celltiter-Glo assay; type: functional, cell-based; details: MDA-MB-435, 96 h; how it was run: as §2
# [14] = Antiproliferative activity against human TOV112D cells measured after 96 hrs by Celltiter-Glo assay; type: functional, cell-based; how it was run: as §2
# [15] = Antiproliferative activity against human MDA-MB-468 cells measured after 96 hrs by Celltiter-Glo assay; type: functional, cell-based; details: MDA-MB-468, 96 h; how it was run: as §2
# [16] = Antiproliferative activity against human NCI/ADR-RES cells measured after 3 to 4 days by Celltiter-Glo luminescent cell viability assay; type: functional
# [17] = Solubility in seawater assessed as micro-crystal formation at 4 uM by light microscopy; type: physicochemical
# How it was run: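 Compound from 10 mM DMSO stock diluted 10-fold in 96% EtOH, added to seawater with sea urchin embryos; microcrystal formation checked by light microscopy.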
# Paracentrotus lividus [18] = experiment: In vivo microtubule destabilizing activity in sea urchin embryo assessed as tuberculate egg formation exposed 8 to 15 mins after fertilization 45 to 55 mins before first mitotic cycle completion measured at 2.5 to 5.5 hrs post dose; type: functional
# How it was run: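 Paracentrotus lividus eggs from KCl-induced spawning, fertilized and cultured in filtered seawater at room temperature, up to 2000 embryos/mL. Compounds came from 10 mM DMSO stocks diluted 10-fold in 96% EtOH; tolerated solvent limits were 0.05% DMSO and 1% EtOH. Eggs were exposed to 2-fold decreasing concentrations and scored by light microscopy. The result is the effective threshold concentration, measured in duplicate.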
SMILES,EC (Paracentrotus lividus [1]) [µM],EC (Paracentrotus lividus [2]) [µM],EC (Paracentrotus lividus [3]) [µM],inhibition of growth at 10 µM [4] [%],also measured
O=C1CC(c2cccc(F)c2)c2snc(-c3cccc(F)c3)c2N1 (configuration not stated),>4,1,>4,6.4,–
COc1ccc(-c2nsc3c2NC(=O)CC3c2ccc3c(c2)OCCO3)cc1 (configuration not stated),0.5,0.01,0.05,–,GI50 [5]: 1410 nM; pIC50 [6]: 6.08; pIC50 [7]: 6.48; pIC50 [8]: 5.87; pIC50 [9]: 5.91; GI50 [10]: 933 nM; pIC50 [11]: 5.77; pIC50 [12]: 6.61; pIC50 [13]: 6.46; pIC50 [14]: 6.18; pIC50 [15]: 6.35; GI50 [16]: 367 nM
O=C1CC(c2cccc(Cl)c2)c2snc(-c3cccc(F)c3)c2N1 (configuration not stated),>4,1,4,–,–
COc1ccc(-c2nsc3c2NC(=O)CC3c2cccc(Cl)c2)cc1 (configuration not stated),0.1,0.01,0.1,–,GI50 [5]: 2920 nM; pIC50 [6]: 5.88; pIC50 [7]: 6.76; pIC50 [8]: < 5.70; pIC50 [9]: < 5.70; GI50 [10]: 1740 nM; pIC50 [11]: 5.79; pIC50 [12]: 6.13; pIC50 [13]: 6.10; pIC50 [14]: 5.89; pIC50 [15]: 6.12; GI50 [16]: 562 nM
COc1ccc(-c2nsc3c2NC(=O)CC3c2cc(OC)c(O)c(O)c2OC)cc1 (configuration not stated),>5,1,2,–,–
COc1ccc(/C=C\c2cc(OC)c(OC)c(OC)c2)cc1OP(=O)([O-])[O-].[Na+].[Na+] [FOSBRETABULIN DISODIUM],0.05,0.005,0.01,–,pIC50 [6]: 7.88; pIC50 [8]: 7.22; GI50 [10]: 1.7 nM; pIC50 [11]: 6.76; pIC50 [13]: 8.06; pIC50 [14]: 7.51
COc1ccc(-c2nsc3c2NC(=O)CC3c2cccc(Cl)c2)cc1OC (configuration not stated),>4,2,>4,14,–
COc1cc(C2CC(=O)Nc3c(-c4ccccc4)nsc32)c(OC)c(O)c1O (configuration not stated),>4,>4,>4,–,–
O=C1CC(c2ccc3c(c2)OCO3)c2snc(-c3ccc(F)cc3)c2N1 (configuration not stated),>4,1,>4,11.7,–
O=C1CC(c2ccc(F)cc2)c2snc(-c3ccc(F)cc3)c2N1 (configuration not stated),>4,1,4,4.2,solubility [17]: Insoluble
COc1ccc(-c2nsc3c2NC(=O)CC3c2cc(OC)c3c(c2OC)OCO3)cc1 (configuration not stated),1,0.05,0.2,–,–
O=C1CC(c2ccsc2)c2snc(-c3ccc(F)cc3)c2N1 (configuration not stated),4,0.05,0.2,–,–
O=C1CC(c2ccsc2)c2snc(-c3cccc(F)c3)c2N1 (configuration not stated),2,0.05,0.5,7.8,–
COc1cc(C2CC(=O)Nc3c(-c4ccc(Cl)cc4)nsc32)cc2c1OCO2 (configuration not stated),>4,2,>4,17.8,solubility [17]: Insoluble
O=C1CC(c2ccc(Cl)cc2)c2snc(-c3cccc(F)c3)c2N1 (configuration not stated),>4,>4,>4,16.5,solubility [17]: Insoluble
COc1cc(C2CC(=O)Nc3c(-c4ccccc4)nsc32)c(OC)c2c1OCO2 (configuration not stated),>4,>4,>4,–,–
O=C1CC(c2ccc(F)cc2)c2snc(-c3cccc(F)c3)c2N1 (configuration not stated),>4,1,4,–,Activity (Paracentrotus lividus [18]): Active

# Source: ChEMBL document CHEMBL3877272, “Synthesis and anti-mitotic activity of 6,7-dihydro-4H-isothiazolo[4,5-b]pyridin-5-ones: In vivo and cell-based studies” (Eur J Med Chem, 2017)
